According to ChEMBL document CHEMBL2176974, “A bactericidal guanidinomethyl biaryl that alters the dynamics of bacterial FtsZ polymerization” (J Med Chem, 2012):
Values after ≈ are worked out from the molar mass of the structure shown. Active and inactive are the calls of the source. No cut-off for these calls is given here.

What was measured:
Escherichia coli [1] = experiment: Antimicrobial activity against Escherichia coli N43 expressing AcrAB efflux pump mutant incubated for 24 hrs by broth microdilution method; type: functional; conditions: N43, 24 h
Escherichia coli [2] = experiment: Antimicrobial activity against Escherichia coli W4573 incubated for 24 hrs by broth microdilution method; type: functional; conditions: W4573, 24 h
Summary of the method: (§1)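 CLSI broth microdilution. Log-phase bacteria at 10⁵ CFU/mL were exposed to 2-fold serial dilutions (64 to 0.016 μg/mL) in cation-adjusted Mueller-Hinton broth, 5% defibrinated sheep blood added for Streptococcus. Incubated aerobically 24 h at 37 °C. Growth read as OD600; MIC taken as the lowest concentration giving 90% growth inhibition.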

Escherichia coli [3] = experiment: Antimicrobial activity against ESBL producing Escherichia coli ATCC BAA-201 expressing TEM3 lactamase incubated for 24 hrs by broth microdilution method; type: functional; conditions: ATCC BAA-201, 24 h; summary of the method: as §1
Enterococcus faecalis [4] = experiment: microbe, parasite or virus in culture; type: functional; conditions: ATCC 51575, 24 h
Enterococcus faecalis [5] = experiment: microbe, parasite or virus in culture; type: functional; conditions: ATCC 19433, 24 h
Staphylococcus aureus [6] = experiment: Antimicrobial activity against methicillin-resistant Staphylococcus aureus Mu3 incubated for 24 hrs by broth microdilution method; type: functional; conditions: Mu3, 24 h
Staphylococcus aureus [7] = experiment: microbe, parasite or virus in culture; type: functional; conditions: ATCC 33591, 24 h
Staphylococcus aureus [8] = experiment: microbe, parasite or virus in culture; type: functional; conditions: ATCC 49951, 24 h
Staphylococcus aureus [9] = experiment: microbe, parasite or virus in culture; type: functional; conditions: 8325-4, 24 h
Enterococcus faecalis [10] = experiment: Stimulation of Enterococcus faecalis FtsZ self-polymerization at 40 ug/mL by microtiter plate-based light scattering assay
Summary of the method: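 Purified E. faecalis FtsZ (10 μM) mixed with compound (0–40 μg/mL) and 1 mM GTP in 50 mM Tris-HCl pH 7.4, 50 mM KCl, 2 mM magnesium acetate, 10 mM CaCl2. Polymerization followed continuously as light scattering (A340) at 25 °C over 400 min.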

[11] = biological target: T1, Cell division protein FtsZ (Escherichia coli K-12) (UniProt P0A9A6); experiment: Stimulation of Escherichia coli FtsZ self-polymerization at 40 ug/mL by microtiter plate-based light scattering assay
T1 sequence (whole entry): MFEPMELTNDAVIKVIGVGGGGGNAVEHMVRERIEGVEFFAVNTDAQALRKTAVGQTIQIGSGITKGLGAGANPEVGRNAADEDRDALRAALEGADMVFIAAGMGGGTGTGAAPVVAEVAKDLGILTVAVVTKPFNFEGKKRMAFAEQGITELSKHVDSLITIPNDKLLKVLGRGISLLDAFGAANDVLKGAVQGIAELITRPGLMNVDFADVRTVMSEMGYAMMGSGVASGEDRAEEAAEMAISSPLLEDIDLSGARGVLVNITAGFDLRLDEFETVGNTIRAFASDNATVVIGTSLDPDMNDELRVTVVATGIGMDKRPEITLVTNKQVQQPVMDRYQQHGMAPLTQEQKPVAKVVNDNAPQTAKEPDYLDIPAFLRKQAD

[12] = biological target: T2, Cell division protein FtsZ (Staphylococcus aureus) (UniProt P0A031); experiment: Stimulation of Staphylococcus aureus FtsZ self-polymerization at 40 ug/mL by microtiter plate-based light scattering assay
T2 sequence (whole entry): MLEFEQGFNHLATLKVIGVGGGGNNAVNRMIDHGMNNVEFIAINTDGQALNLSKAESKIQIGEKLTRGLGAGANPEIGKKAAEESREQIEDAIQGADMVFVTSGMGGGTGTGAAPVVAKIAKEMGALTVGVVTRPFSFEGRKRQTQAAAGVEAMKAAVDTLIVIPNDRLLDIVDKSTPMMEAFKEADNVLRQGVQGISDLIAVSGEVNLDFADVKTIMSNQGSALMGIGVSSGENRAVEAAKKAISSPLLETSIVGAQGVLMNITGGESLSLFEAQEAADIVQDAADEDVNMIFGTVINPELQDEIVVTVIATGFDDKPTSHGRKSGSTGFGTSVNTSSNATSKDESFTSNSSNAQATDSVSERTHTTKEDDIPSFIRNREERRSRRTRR

[13] = biological target: T3, Cell division protein FtsZ (Staphylococcus aureus, UniProt P0A031); experiment: Binding affinity to Staphylococcus aureus FtsZ expressed in Escherichia coli BL21 (DE3) at 25 degC by fluorescence anisotropy assay
T3 sequence (P0A031 whole entry): T2 sequence (whole entry)
Summary of the method: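 Intrinsic compound fluorescence anisotropy. Compound at 5 μM was titrated with 0–25 μM FtsZ in 50 mM Tris·HCl pH 7.4, 50 mM KCl, 2 mM magnesium acetate. Samples were incubated 5 min at 25 °C, excited at 245 nm with emission at 318 nm, and G-corrected. Runs were in triplicate and averaged. Kd was obtained by nonlinear least-squares fit. SaFtsZ was expressed in E. coli BL21(DE3) and purified by ammonium sulfate, MonoQ and Superdex-200.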

[14] = biological target: T4, Cell division protein FtsZ (Escherichia coli K-12, UniProt P0A9A6); experiment: Binding affinity to Escherichia coli FtsZ at 25 degC by fluorescence anisotropy assay
T4 sequence (P0A9A6 whole entry): T1 sequence (whole entry)

[15] = Binding affinity to Enterococcus faecalis FtsZ at 25 degC by fluorescence anisotropy assay
Staphylococcus aureus [16] = experiment: microbe, parasite or virus in culture; type: functional; conditions: 8325-4, 24 h; remark: listed apart in the source
Staphylococcus aureus [17] = experiment: Antimicrobial effect against 3x10^9 CFU/ml methicillin-sensitive Staphylococcus aureus 8325-4 at 4 to 32 times MIC assessed as incidence of colonies growth measured after 24 incubation by large inoculation approach based drug resistance detection method; type: functional, organism-based
Summary of the method: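 Inoculum count checked on nonselective plates. Incubated at 37 °C and examined after 24 h and daily thereafter. Mutation frequency = colonies on selective plates / total bacteria plated.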

Escherichia coli [18] = experiment: Potency index, ratio of MBC to MIC for Escherichia coli W4573; type: functional
Summary of the method: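 MBC/MIC ratio. MIC: CLSI broth microdilution, 10⁵ CFU/mL in CAMH broth, 24 h at 37 °C, OD600, 90% inhibition. MBC: well aliquots plated on tryptic soy agar, counted after 24 h, 3-log CFU reduction. Ratio 1–2 read as bactericidal, ≥8 as bacteriostatic.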

Escherichia coli [19] = experiment: Antimicrobial activity against Escherichia coli W4573 incubated for 24 hrs in broth followed by colony transfer to tryptic soy agar for further 24 hrs incubation; type: functional; conditions: W4573, 24 h
Summary of the method: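 MBC: broth microdilution as for MIC (10⁵ CFU/mL, CAMH broth, 24 h, 37 °C). Aliquots from wells were then plated on tryptic soy agar and colonies counted after 24 h. MBC taken as the lowest concentration giving a 3-log CFU reduction.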

[20] = biological target: Tubulin beta chain (Sus scrofa) (UniProt P02554); conditions: 10 ug/mL
[21] = biological target: Tubulin beta chain (Sus scrofa) (UniProt P02554); experiment: Stimulation of MAP-rich pig beta-tubulin polymerization at 25 ug/mL by microtiter plate-based light scattering assay
Summary of the method: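 MAP-rich porcine tubulin (70% β-tubulin, 30% MAPs) at 2 mg/mL with 1 mM GTP. Buffer was 80 mM PIPES·NaOH pH 7.0, 2 mM MgCl₂, 1 mM EGTA. Light scattering was followed as A340 continuously at 37 °C for 60 min, against a DMSO vehicle.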

Enterococcus faecalis [22] = experiment: Binding affinity to Enterococcus faecalis FtsZ by fluorescence anisotropy BoGTPgammaS competition assay
Summary of the method: (§2)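 Competition with fluorescent BoGTPγS. BoGTPγS (1 μM final) was mixed with 5 μM FtsZ and compound or unlabeled GTP at 0–40 μM. Buffer was 50 mM Tris·HCl pH 7.4, 50 mM KCl, 2 mM magnesium acetate. After 5 min at 25 °C, anisotropy was read at excitation 488 nm and emission 510 nm, in triplicate and averaged.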

[23] = biological target: T1, Cell division protein FtsZ (Escherichia coli K-12); experiment: Binding affinity to Escherichia coli FtsZ by fluorescence anisotropy BoGTPgammaS competition assay; summary of the method: as §2
[24] = biological target: T2, Cell division protein FtsZ (Staphylococcus aureus); experiment: Binding affinity to Staphylococcus aureus FtsZ expressed in Escherichia coli BL21 (DE3) by fluorescence anisotropy BoGTPgammaS competition assay; summary of the method: as §2

Tubulin beta chain (Sus scrofa), sequence (P02554 whole entry): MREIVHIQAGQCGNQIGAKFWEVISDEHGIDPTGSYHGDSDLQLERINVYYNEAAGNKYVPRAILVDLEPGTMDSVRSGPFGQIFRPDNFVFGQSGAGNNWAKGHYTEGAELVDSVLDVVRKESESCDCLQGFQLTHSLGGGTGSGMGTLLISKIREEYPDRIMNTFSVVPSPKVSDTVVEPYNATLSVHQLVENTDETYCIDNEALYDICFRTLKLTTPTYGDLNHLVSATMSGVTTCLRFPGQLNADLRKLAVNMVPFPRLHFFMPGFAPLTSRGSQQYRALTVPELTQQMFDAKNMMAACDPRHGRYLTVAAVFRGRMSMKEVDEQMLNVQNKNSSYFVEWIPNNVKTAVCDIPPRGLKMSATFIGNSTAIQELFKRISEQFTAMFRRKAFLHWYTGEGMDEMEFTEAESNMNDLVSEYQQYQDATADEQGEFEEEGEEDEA

Compound | MIC (Escherichia coli [2]) [µg/mL] | MIC (Escherichia coli [3]) [µg/mL] | MIC (Enterococcus faecalis [4]) [µg/mL] | MIC (Enterococcus faecalis [5]) [µg/mL] | MIC (Staphylococcus aureus [6]) [µg/mL] | MIC (Staphylococcus aureus [7]) [µg/mL] | MIC (Staphylococcus aureus [8]) [µg/mL] | MIC (Staphylococcus aureus [9]) [µg/mL] | Activity [12] | further results
CC(C)(C)c1ccc(-c2cc(CNC(=N)N)ncn2)cc1 | > 64 | > 64 | > 64 | > 64 | 32 (≈ 113 µM) | 64 (≈ 226 µM) | 32 (≈ 113 µM) | 64 (≈ 226 µM) | inactive | MIC (Escherichia coli [1]): 32 µg/mL (≈ 113 µM); Activity (Enterococcus faecalis [10]): inactive; Activity [11]: inactive; Kd [13]: Not Active; Kd [14]: Not Active; Kd [15]: Not Active
CC(C)(C)c1ccc(-c2ccnc(CNC(=N)N)c2)cc1 | 64 (≈ 227 µM) | 64 (≈ 227 µM) | 64 (≈ 227 µM) | 32 (≈ 113 µM) | 8 (≈ 28.3 µM) | 16 (≈ 56.7 µM) | 8 (≈ 28.3 µM) | 8 (≈ 28.3 µM) | inactive | MIC (Escherichia coli [1]): 8 µg/mL (≈ 28.3 µM); Activity (Enterococcus faecalis [10]): inactive; Activity [11]: inactive; Kd [13]: Not Active; Kd [14]: Not Active; Kd [15]: Not Active
Cc1onc(-c2ccccc2Cl)c1C(=O)N[C@@H]1C(=O)N2[C@@H]1SC(C)(C)[C@@H]2C(=O)[O-].[Na+] [OXACILLIN SODIUM SALT] | – | – | 64 | 8 | > 64 | > 64 | 0.25 | 0.063 | inactive | –
CC[C@H]1OC(=O)[C@H](C)[C@@H](O[C@H]2C[C@@](C)(OC)[C@@H](O)[C@H](C)O2)[C@H](C)[C@@H](O[C@@H]2O[C@H](C)C[C@H](N(C)C)[C@H]2O)[C@](C)(O)C[C@@H](C)C(=O)[C@H](C)[C@@H](O)[C@]1(C)O [ERYTHROMYCIN] | – | – | > 64 | 1 (≈ 1.36 µM) | > 64 | > 64 | 0.25 (≈ 0.341 µM) | 0.125 (≈ 0.17 µM) | – | MBC (Staphylococcus aureus [16]): 32 µg/mL (≈ 43.6 µM)
CO[C@H]1/C=C/O[C@@]2(C)Oc3c(C)c(O)c4c(O)c(c(/C=N/N5CCN(C)CC5)c(O)c4c3C2=O)NC(=O)/C(C)=C\C=C\[C@H](C)[C@H](O)[C@@H](C)[C@@H](O)[C@@H](C)[C@H](OC(C)=O)[C@@H]1C | – | – | – | – | – | – | – | – | – | Activity (Staphylococcus aureus [17]): inactive
NC[C@@H]1O[C@H](O[C@H]2[C@@H](O)[C@H](O[C@@H]3[C@@H](O)[C@H](N)C[C@H](N)[C@H]3O[C@H]3O[C@H](CN)[C@@H](O)[C@H](O)[C@H]3N)O[C@@H]2CO)[C@H](N)[C@@H](O)[C@@H]1O.O.O=S(=O)(O)O [NEOMYCIN TRISULFATE HYDRATE] | 1 | – | – | – | – | – | – | – | – | Ratio (Escherichia coli [18]): 2; MBC (Escherichia coli [19]): 2 µg/mL
CN[C@H](CC(C)C)C(=O)N[C@H]1C(=O)N[C@@H](CC(N)=O)C(=O)N[C@H]2C(=O)N[C@H]3C(=O)N[C@H](C(=O)N[C@H](C(=O)O)c4cc(O)cc(O)c4-c4cc3ccc4O)[C@H](O)c3ccc(c(Cl)c3)Oc3cc2cc(c3O[C@@H]2O[C@H](CO)[C@@H](O)[C@H](O)[C@H]2O[C@H]2C[C@](C)(N)[C@H](O)[C@H](C)O2)Oc2ccc(cc2Cl)[C@H]1O.Cl [VANCOMYCIN HYDROCHLORIDE] | – | – | > 64 | 1 | – | – | – | – | – | Activity (Enterococcus faecalis [10]): inactive; MBC (Staphylococcus aureus [16]): 1 µg/mL
NCC[C@H](O)C(=O)N[C@@H]1C[C@H](N)[C@@H](O[C@H]2O[C@H](CN)[C@@H](O)[C@H](O)[C@H]2O)[C@H](O)[C@H]1O[C@H]1O[C@H](CO)[C@@H](O)[C@H](N)[C@H]1O.O=S(=O)(O)O | 2 | > 64 | – | – | – | – | – | – | – | MIC (Escherichia coli [1]): 1 µg/mL
CCC[C@@H]1C[C@@H](C(=O)N[C@@H]([C@H]2O[C@H](SC)[C@H](O)[C@@H](O)[C@H]2O)[C@H](C)Cl)N(C)C1.Cl [CLINDAMYCIN HYDROCHLORIDE] | – | – | > 64 | 2 | > 64 | > 64 | 0.063 | 0.031 | inactive | –
COC(=O)Nc1nc2cc(C(=O)c3cccs3)ccc2[nH]1 | – | – | – | – | – | – | – | – | – | inhibition [20]: Active
CC(=O)O[C@H]1C(=O)[C@@]2(C)[C@H]([C@H](OC(=O)c3ccccc3)[C@]3(O)C[C@H](OC(=O)[C@H](O)[C@@H](NC(=O)c4ccccc4)c4ccccc4)C(C)=C1C3(C)C)[C@]1(OC(C)=O)CO[C@@H]1C[C@@H]2O | – | – | – | – | – | – | – | – | – | Activity [21]: Active
CC1(C)S[C@@H]2[C@H](NC(=O)[C@H](N)c3ccccc3)C(=O)N2[C@H]1C(=O)[O-].[Na+] [AMPICILLIN SODIUM] | 4 | > 64 | – | – | – | – | – | – | – | Activity [11]: inactive
Nc1nc(=O)c2ncn([C@@H]3O[C@H](COP(=O)(O)OP(=O)(O)OP(=O)(O)O)[C@@H](O)C3O)c2[nH]1 (single isomer, unassigned) | – | – | – | – | – | – | – | – | – | Activity (Enterococcus faecalis [22]): Dose-dependent effect; Activity [23]: Dose-dependent effect; Activity [24]: Dose-dependent effect
